Data taken from ChEMBL document CHEMBL3351816, “Structure-based optimization of a peptidyl inhibitor against calcineurin-nuclear factor of activated T cell (NFAT) interaction” (J Med Chem, 2014).
The source made the active and inactive calls. The calls are words filed in the database; no cut-off is given here. Numbered stars: 1 amine (or outer) side, 2 acyl side, 3 side chain; on linkers, the order of the positions; unused ones are H or OH. Square brackets hold non-standard residues; d marks the D form. Peptide text beside a SMILES is read from it. X1 = CC1(C)SC[C@@H](C(=O)[*:2])N1[*:1]; Tle = CC(C)(C)[C@H](N)C(=O)O

Tests used:
[1] = tested on: Serum; assay: Drug metabolism in 25% human serum at 37 degC at 6 hrs; format: ADME, cell-free
How it was run: (§1)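 Peptides were incubated in diluted human serum (25%) at 37 °C for up to 6 h. The amount of intact peptide remaining was monitored over time by HPLC.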

[2] = (§2) Inhibition of FITC-labelled […] binding to calcineurin (unknown origin) by modified fluorescence anisotropy assay; design: species or system Homo sapiens
[3] = organism: Homo sapiens; assay: as §2
[4] = Half life in 25% human serum at 37 degC; format: ADME; how it was run: as §1
[5] = Binding affinity to GST-calcineurin fusion protein substrate docking site (unknown origin) expressed in Escherichia coli BL21 cells by fluorescence anisotropy assay; design: species or system Homo sapiens
How it was run: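 GST–CN fusion expressed in E. coli BL21, glutathione-Sepharose purified. FA read at ex 485/em 525 nm; KD from fitting FA versus CN concentration with correction for fluorophore–protein interaction.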

[6] = tested on: HeLa; assay: Inhibition of calcineurin in human HeLa cells assessed as blocked of GFP-NFAT translocation at 500 nM prior to ionomycin treatment by fluorescence based confocal microscopy in presence of ionomycin; format: cell-based
How it was run: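 HeLa cells stably expressing GFP–NFAT1 pretreated with R11-conjugated peptide (500 nM), then stimulated with ionomycin. Time-lapse live-cell confocal imaging; increase in nuclear fluorescence after 10 min ionomycin compared with inhibitor-free control (100%). Mean ± SD from at least 30 cells; two-tailed t test.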

[7] = tested on: Serum; assay: Drug metabolism in 25% human serum assessed as compound remaining at 37 degC; format: ADME, cell-free
How it was run: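 Peptide incubated in human serum diluted to 25% at 37 °C; remaining intact peptide quantified by HPLC over time up to 6 h.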

[8] = molecular target: Albumin (Bos taurus, UniProt P02769); assay: Binding affinity to bovine serum albumin; format: ADME; conditions: cattle, isolated protein
Sequence of Albumin (P02769 whole entry): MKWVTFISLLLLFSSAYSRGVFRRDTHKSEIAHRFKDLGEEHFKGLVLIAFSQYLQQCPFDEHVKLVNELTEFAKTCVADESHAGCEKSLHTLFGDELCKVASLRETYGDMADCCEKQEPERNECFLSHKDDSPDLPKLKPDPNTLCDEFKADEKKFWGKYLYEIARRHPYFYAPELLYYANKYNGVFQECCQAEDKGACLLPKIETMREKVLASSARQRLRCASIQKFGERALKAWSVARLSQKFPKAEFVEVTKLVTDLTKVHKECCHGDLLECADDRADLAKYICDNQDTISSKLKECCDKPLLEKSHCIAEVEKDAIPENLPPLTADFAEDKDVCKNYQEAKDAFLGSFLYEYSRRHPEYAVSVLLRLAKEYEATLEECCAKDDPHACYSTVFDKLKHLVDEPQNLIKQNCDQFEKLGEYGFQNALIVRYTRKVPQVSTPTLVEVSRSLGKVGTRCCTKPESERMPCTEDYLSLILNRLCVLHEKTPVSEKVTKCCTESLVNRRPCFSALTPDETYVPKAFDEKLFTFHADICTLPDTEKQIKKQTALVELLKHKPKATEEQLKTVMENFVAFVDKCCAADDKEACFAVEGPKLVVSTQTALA

[9] = molecular target: T1, Tyrosine-protein phosphatase non-receptor type 1 (Homo sapiens, UniProt P18031); assay: Binding affinity to PTP1B (unknown origin)
T1 sequence (P18031 whole entry): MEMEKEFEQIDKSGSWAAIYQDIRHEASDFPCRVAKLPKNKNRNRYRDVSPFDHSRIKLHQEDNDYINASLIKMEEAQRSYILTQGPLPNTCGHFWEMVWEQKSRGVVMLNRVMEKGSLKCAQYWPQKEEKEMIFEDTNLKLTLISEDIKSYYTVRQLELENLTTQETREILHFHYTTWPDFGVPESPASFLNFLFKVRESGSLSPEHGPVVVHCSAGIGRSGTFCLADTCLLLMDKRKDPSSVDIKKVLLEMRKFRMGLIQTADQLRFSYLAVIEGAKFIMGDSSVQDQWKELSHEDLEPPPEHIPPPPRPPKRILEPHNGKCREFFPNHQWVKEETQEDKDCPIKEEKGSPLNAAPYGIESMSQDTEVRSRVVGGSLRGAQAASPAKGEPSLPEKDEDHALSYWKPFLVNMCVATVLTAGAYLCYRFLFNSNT

[10] = molecular target: Tyrosine-protein phosphatase non-receptor type 6 (Homo sapiens, UniProt P29350); assay: Binding affinity to SHP1 (unknown origin)
Sequence of Tyrosine-protein phosphatase non-receptor type 6 (P29350 whole entry): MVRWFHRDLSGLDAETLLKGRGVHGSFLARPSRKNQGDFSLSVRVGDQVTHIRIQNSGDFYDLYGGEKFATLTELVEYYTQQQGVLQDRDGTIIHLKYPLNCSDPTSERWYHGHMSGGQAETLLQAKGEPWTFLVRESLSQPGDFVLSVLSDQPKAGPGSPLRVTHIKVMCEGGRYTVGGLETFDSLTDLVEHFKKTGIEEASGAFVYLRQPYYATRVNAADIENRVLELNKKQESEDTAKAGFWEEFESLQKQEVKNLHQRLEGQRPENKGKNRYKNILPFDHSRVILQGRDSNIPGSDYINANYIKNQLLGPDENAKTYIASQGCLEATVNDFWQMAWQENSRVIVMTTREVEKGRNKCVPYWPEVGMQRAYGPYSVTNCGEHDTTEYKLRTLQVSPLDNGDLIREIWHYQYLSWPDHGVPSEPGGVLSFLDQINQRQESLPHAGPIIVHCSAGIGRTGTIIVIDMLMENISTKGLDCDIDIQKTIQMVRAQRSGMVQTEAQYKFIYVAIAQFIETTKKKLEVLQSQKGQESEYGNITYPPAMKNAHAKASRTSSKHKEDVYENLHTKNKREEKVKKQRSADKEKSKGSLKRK

[11] = tested on: GTPase KRas (Homo sapiens), P01116 [G12V]; assay: Binding affinity to K-Ras G12V mutant (unknown origin)
Sequence of GTPase KRas (Homo sapiens), P01116 [G12V] (P01116 whole entry G12V, the tested form may be a part): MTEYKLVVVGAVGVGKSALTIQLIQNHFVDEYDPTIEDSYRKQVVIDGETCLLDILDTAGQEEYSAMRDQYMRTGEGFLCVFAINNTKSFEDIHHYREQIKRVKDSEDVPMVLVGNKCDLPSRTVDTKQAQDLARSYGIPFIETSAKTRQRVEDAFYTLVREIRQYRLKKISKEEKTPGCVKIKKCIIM

[12] = molecular target: Growth factor receptor-bound protein 2 (Homo sapiens) (UniProt P62993); assay: Binding affinity to SH2 domain of Grb2 (unknown origin)

IC50 [2]	inhibition [3]	Compound	Kd [5]	inhibition [6]	also measured
		CCCOC(=O)CNC(=O)[C@H](CCC(=O)O)NC(=O)[C@H](CCC(=O)O)NC(=O)[C@H](Cc1cnc[nH]1)NC(=O)[C@@H]1CSC(C)(C)N1C(=O)CNC(=O)[C@@H](NC(=O)[C@@H](NC(=O)[C@@H](NC(=O)[C@@H](NC(=O)[C@@H](NC(=O)[C@@H]1CCCN1C(=O)[C@H](Cc1cnc[nH]1)NC(=O)[C@@H]1CCCN1C(=O)CNC(=O)CCSSC[C@H](NC(=O)[C@H](CCCNC(=N)N)NC(=O)[C@H](CCCNC(=N)N)NC(=O)[C@H](CCCNC(=N)N)NC(=O)[C@H](CCCNC(=N)N)NC(=O)[C@H](CCCNC(=N)N)NC(=O)[C@H](CCCNC(=N)N)NC(=O)[C@H](CCCNC(=N)N)NC(=O)[C@H](CCCNC(=N)N)NC(=O)[C@H](CCCNC(=N)N)NC(=O)[C@H](CCCNC(=N)N)NC(=O)[C@H](CCCNC(=N)N)NC(C)=O)C(N)=O)C(C)(C)C)[C@@H](C)CC)C(C)(C)C)[C@@H](C)CC)[C@@H](C)O		95%	
280 nM	Dose-dependent effect	CC[C@H](C)[C@H](NC(=O)[C@@H](NC(=O)[C@@H](NC(=O)[C@@H](NC(=O)[C@@H]1CCCN1C(=O)[C@H](Cc1cnc[nH]1)NC(=O)[C@@H]1CCCN1C(=O)CN)C(C)(C)C)[C@@H](C)CC)C(C)(C)C)C(=O)N[C@H](C(=O)NCC(=O)N1CCC[C@H]1C(=O)N[C@@H](Cc1cnc[nH]1)C(=O)N[C@@H](CCC(=O)O)C(=O)N[C@@H](CCC(=O)O)C(=O)O)[C@@H](C)O (H-GPHP[Tle]I[Tle]ITGPHEE-OH)	43 nM		
110 nM	Dose-dependent effect	CC[C@H](C)[C@H](NC(=O)[C@@H](NC(=O)[C@@H](NC(=O)[C@@H](NC(=O)[C@@H]1CCCN1C(=O)[C@H](Cc1cnc[nH]1)NC(=O)[C@@H]1CCCN1C(=O)CN)C(C)(C)C)[C@@H](C)CC)C(C)(C)C)C(=O)N[C@H](C(=O)NCC(=O)N1[C@H](C(=O)N[C@@H](Cc2cnc[nH]2)C(=O)N[C@@H](CCC(=O)O)C(=O)N[C@@H](CCC(=O)O)C(=O)O)CSC1(C)C)[C@@H](C)O (H-GPHP[Tle]I[Tle]ITG[X1]HEE-OH)	2.6 nM	95%	Stability [7]: 60%; Activity [8]: Not Active; Kd [9]: 9 µM; Kd [10]: > 15 µM; Activity [11]: inactive; Activity [12]: inactive
		H-GPHAVAVAAGPHEE-OH	> 200000 nM		

Compound	IC50 [2]	inhibition [3]	Kd [5]	inhibition [6]	also measured
CC[C@H](C)[C@H](NC(=O)[C@@H](NC(=O)[C@@H]1CCCN1C(=O)[C@H](Cc1cnc[nH]1)NC(=O)[C@@H]1CCCN1C(=O)CN)C(C)C)C(=O)N[C@H](C(=O)N[C@H](C(=O)N[C@H](C(=O)NCC(=O)N1CCC[C@H]1C(=O)N[C@@H](Cc1cnc[nH]1)C(=O)N[C@@H](CCC(=O)O)C(=O)N[C@@H](CCC(=O)O)C(=O)O)C(C)O)[C@@H](C)CC)C(C)C (stereo not given in full)	4100 nM	Dose-dependent effect	477 nM		Stability [1]: Unstable; half-life [4]: 60 min
